According to ChEMBL document CHEMBL4251624, “Synthesis of podophyllotoxin linked β-carboline congeners as potential anticancer agents and DNA topoisomerase II inhibitors” (Eur J Med Chem, 2018):
Active and inactive are the calls of the source. The rule behind the calls is not given here.

What was measured:
MDA-MB-231 = test: Cytotoxicity against human MDA-MB-231 cells after 48 hrs by MTT assay; assay type: functional, cell-based; details: MDA-MB-231, 48 h
In short: (§1)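 MTT assay. Cells seeded at 1×10^4 per well in DMEM or MEM with 10% FBS and grown 24 h at 37 °C under CO2. Compounds added for 48 h, then MTT (5 mg/mL stock) for 4 h. Formazan dissolved in DMSO and read at 570 nm. IC50 is the average of three independent experiments.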

DU-145 [1] = test: Cytotoxicity against human DU145 cells after 48 hrs by MTT assay; assay type: functional, cell-based; details: DU-145, 48 h; in short: as §1
HeLa = test: Cytotoxicity against human HeLa cells after 48 hrs by MTT assay; assay type: functional, cell-based; in short: as §1
HEK293 = test: Cytotoxicity against HEK293 cells after 48 hrs by MTT assay; assay type: cell-based; details: Homo sapiens, HEK293, 48 h; in short: as §1
HT-29 = test: Cytotoxicity against human HT-29 cells after 48 hrs by MTT assay; assay type: functional, cell-based; details: HT-29, 48 h; in short: as §1
A549 = test: Cytotoxicity against human A549 cells after 48 hrs by MTT assay; assay type: functional, cell-based; details: A549, 48 h; in short: as §1
Calf thymus DNA [2] = test: Binding affinity to calf thymus DNA assessed as hypochromic effect at 10 uM by fluorescence spectroscopic method; assay type: nucleic-acid assay; details: Bos taurus
In short: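 Fluorescence titration at 25 °C in an acid-washed 1 cm quartz cuvette. Compound held constant at 10 μM and titrated with CT-DNA in equal steps (multiples of 0.5 μM), with a spectrum after each addition. Excitation 230 nm, emission recorded up to 600 nm.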

DU-145 [3] = test: Cell cycle arrest in human DU145 cells assessed as accumulation at G2/Mphase at 1 uM after 48 hrs by propidium iodide staining based flow cytometry (reference value: 21.71%); assay type: functional
DU-145 [4] = test: Induction of DNA damage in human DU145 cells at 10 uM after 24 hrs using propidium iodide stain by electrophoresis based fluorescence microscopic method; assay type: functional, cell-based
In short: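 DU-145 cells treated at 10 μM for 24 h; about 25,000 cells embedded in agarose on slides. Electrophoresis 20 min at 40 V in 0.5% TBE pH 8. Propidium iodide stain 30 min; fluorescence imaging at 20x.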

Calf thymus DNA [5] = test: Binding affinity to calf thymus DNA assessed as hypochromicity of positive CD band at 10 to 20 uM by CD spectroscopic method relative to control; assay type: nucleic-acid assay; details: Bos taurus
In short: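 CD spectra of 10 μM CT-DNA in 100 mM Tris-HCl pH 7.0, alone and with 10.0 or 20 μM compound (1:1 and 1:2 DNA:complex). Recorded 200–350 nm in a 1 mm path cuvette and averaged over 3 scans.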

DU-145 [6] = test: Cell cycle arrest in human DU145 cells assessed as accumulation at sub-G1 phase at 1 uM after 48 hrs by propidium iodide staining based flow cytometry (reference value: 1.49%); assay type: functional
Calf thymus DNA [7] = test: Binding affinity to calf thymus DNA assessed as hyperchromic effect […] by UV-Visible spectroscopic method; assay type: nucleic-acid assay; details: Bos taurus
In short: (§2)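 UV-visible absorption titration at 25 °C in […] cuvettes. Compound held at 25.0 μM (1 ml, 1 cm path), titrated with 5 μl additions of 25.0 μM CT-DNA in 100 mM Tris-HCl pH 7.0 until absorbance saturated. Spectra recorded 200–400 nm, using freshly prepared stocks.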

Homo sapiens = species: Homo sapiens; test: Inhibition of topoisomerase-2 (unknown origin) assessed as reduction in ATP-dependent decatenation of kinetoplast DNA at 10 uM after 30 mins by ethidium bromide staining based UV trans-illumination assay
In short: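 kDNA decatenation, 20 μl reactions: 120 mM KCl, 50 mM Tris-HCl pH 8, 10 mM MgCl2, 0.5 mM DTT, 0.5 mM ATP, BSA, 200–300 ng kDNA, topo II 5 units. Incubated 37 °C for 30 min, stopped with SDS/proteinase K for 10 min at 37 °C. Products run on 1% agarose at 100 V and visualized by ethidium bromide under UV.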

DU-145 [8] = test: Cell cycle arrest in human DU145 cells assessed as accumulation at S-phase at 1 uM after 48 hrs by propidium iodide staining based flow cytometry (reference value: 24.99%); assay type: functional
DU-145 [9] = test: Cell cycle arrest in human DU145 cells assessed as accumulation at G0/G1 phase at 1 uM after 48 hrs by propidium iodide staining based flow cytometry (reference value: 51.28%); assay type: functional
Calf thymus DNA [10] = test: Binding affinity to calf thymus DNA by UV-Visible spectroscopic method; assay type: nucleic-acid assay; details: Bos taurus; in short: as §2

COc1cc(-c2nc(C(=O)N[C@@H]3c4cc5c(cc4[C@@H](c4cc(OC)c(OC)c(OC)c4)[C@H]4C(=O)OC[C@@H]43)OCO5)cc3c2[nH]c2ccccc23)cc(OC)c1OC
IC50 (MDA-MB-231): 58.8 µM
IC50 (DU-145 [1]): 40.3 µM
IC50 (HeLa): 72.9 µM
IC50 (HEK293): 168 µM
IC50 (HT-29): 86.5 µM
IC50 (A549): 104 µM

COc1cc([C@@H]2c3cc4c(cc3[C@@H](NC(=O)c3cc5c([nH]c6ccccc65)c(-c5ccc(C(F)(F)F)cc5)n3)[C@H]3COC(=O)[C@H]23)OCO4)cc(OC)c1OC
IC50 (MDA-MB-231): 75.9 µM
IC50 (DU-145 [1]): 24.8 µM
IC50 (HeLa): 32.1 µM
IC50 (HEK293): 63 µM
IC50 (HT-29): 46.5 µM
IC50 (A549): 34.1 µM

COc1cc([C@@H]2c3cc4c(cc3[C@H](O)[C@H]3COC(=O)[C@H]23)OCO4)cc(OC)c1OC [PODOFILOX]
IC50 (MDA-MB-231): 9.76 µM
IC50 (DU-145 [1]): 3.11 µM
IC50 (HeLa): 3.04 µM
IC50 (HT-29): 2.99 µM

COc1ccc(OC)c(-c2nc(C(=O)N[C@@H]3c4cc5c(cc4[C@@H](c4cc(OC)c(OC)c(OC)c4)[C@H]4C(=O)OC[C@@H]43)OCO5)cc3c2[nH]c2ccccc23)c1
Activity (Calf thymus DNA [2]): Active
IC50 (MDA-MB-231): 2.64 µM
Activity (DU-145 [3]): 29.16%
Activity (DU-145 [4]): Active
IC50 (DU-145 [1]): 1.07 µM
Activity (Calf thymus DNA [5]): Active
Activity (DU-145 [6]): 10.79%
IC50 (HeLa): 2.92 µM
IC50 (HEK293): 103 µM
IC50 (HT-29): 2.68 µM
Activity (Calf thymus DNA [7]): Active
inhibition (Homo sapiens): Active
IC50 (A549): 1.87 µM
Activity (DU-145 [8]): 41.44%
Activity (DU-145 [9]): 18.69%
Kb (Calf thymus DNA [10]): 1 ×10⁴ /M

COc1ccccc1-c1nc(C(=O)N[C@@H]2c3cc4c(cc3[C@@H](c3cc(OC)c(OC)c(OC)c3)[C@H]3C(=O)OC[C@@H]32)OCO4)cc2c1[nH]c1ccccc12
IC50 (MDA-MB-231): 2.69 µM
IC50 (DU-145 [1]): 1.41 µM
IC50 (HeLa): 4.12 µM
IC50 (HEK293): 107 µM
IC50 (HT-29): 4.3 µM
IC50 (A549): 1.94 µM

COc1cc([C@@H]2c3cc4c(cc3[C@@H](NC(=O)c3cc5c([nH]c6ccccc65)c(-c5cccc6ccccc56)n3)[C@H]3COC(=O)[C@H]23)OCO4)cc(OC)c1OC
IC50 (MDA-MB-231): 27.9 µM
IC50 (DU-145 [1]): 22 µM
IC50 (HeLa): 33 µM
IC50 (HEK293): 77.3 µM
IC50 (HT-29): 23 µM
IC50 (A549): 56.9 µM

COc1cc([C@@H]2c3cc4c(cc3[C@@H](NC(=O)c3cc5c([nH]c6ccccc65)c(-c5ccc(F)c(F)c5)n3)[C@H]3COC(=O)[C@H]23)OCO4)cc(OC)c1OC
Activity (Calf thymus DNA [2]): Active
IC50 (MDA-MB-231): 2.9 µM
Activity (DU-145 [3]): 28.08%
Activity (DU-145 [4]): Active
IC50 (DU-145 [1]): 1.14 µM
Activity (Calf thymus DNA [5]): Active
Activity (DU-145 [6]): 10.9%
IC50 (HeLa): 3.72 µM
IC50 (HEK293): 106 µM
IC50 (HT-29): 3.53 µM
Activity (Calf thymus DNA [7]): Active
inhibition (Homo sapiens): Active
IC50 (A549): 2.24 µM
Activity (DU-145 [8]): 39.65%
Activity (DU-145 [9]): 18.41%
Kb (Calf thymus DNA [10]): 1 ×10⁴ /M

COc1cc([C@@H]2c3cc4c(cc3[C@@H](NC(=O)c3cc5c([nH]c6ccccc65)c(-c5ccc(C)cc5)n3)[C@H]3COC(=O)[C@H]23)OCO4)cc(OC)c1OC
IC50 (MDA-MB-231): 16.4 µM
IC50 (DU-145 [1]): 8.74 µM
IC50 (HeLa): 9.77 µM
IC50 (HEK293): 59.4 µM
IC50 (HT-29): 20 µM
IC50 (A549): 16.8 µM

COc1cc([C@@H]2c3cc4c(cc3[C@@H](NC(=O)c3cc5c([nH]c6ccccc65)c(-c5cccc(F)c5)n3)[C@H]3COC(=O)[C@H]23)OCO4)cc(OC)c1OC
IC50 (MDA-MB-231): 80.4 µM
IC50 (DU-145 [1]): 48.4 µM
IC50 (HeLa): 26.5 µM
IC50 (HEK293): 104 µM
IC50 (HT-29): 55.7 µM
IC50 (A549): 36.4 µM

COc1ccc(-c2nc(C(=O)N[C@@H]3c4cc5c(cc4[C@@H](c4cc(OC)c(OC)c(OC)c4)[C@H]4C(=O)OC[C@@H]43)OCO5)cc3c2[nH]c2ccccc23)cc1
IC50 (MDA-MB-231): 34 µM
IC50 (DU-145 [1]): 16.8 µM
IC50 (HeLa): 21.9 µM
IC50 (HEK293): 65 µM
IC50 (HT-29): 35.6 µM
IC50 (A549): 29.4 µM
